Measured values: ChEMBL document CHEMBL4382192, “Discovery of a potent dual ALK and EGFR T790M inhibitor” (Eur J Med Chem, 2017)

Tests used:
[1] = target: Tyrosine-protein kinase TXK (Homo sapiens) (UniProt P42681); experiment: Binding affinity to wild-type human partial length TXK (L238 to W527 residues) expressed in bacterial expression system assessed as residual binding level at 1 uM by Kinomescan method relative to control
[2] = Cmax in mouse at 2 mg/kg, iv; format: ADME, organism-based; parameters: dose 2 mg/kg, route intravenous; details: in vivo
[3] = target: Myosin light chain kinase, smooth muscle (Homo sapiens) (UniProt Q15746); experiment: Binding affinity to wild-type human full length MYLK (M854 to E1845 residues) expressed in mammalian expression system assessed as residual binding level at 1 uM by Kinomescan method relative to control
How it was run: (§1)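 Single-point kinome-wide KINOMEscan binding panel, test compound at 1 μM, run by the provider's standard protocol.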

[4] = target: Myosin light chain kinase 2, skeletal/cardiac muscle (Homo sapiens) (UniProt Q9H1R3); experiment: Binding affinity to wild-type human partial length MYLK2 (D258 to K570 residues) expressed in bacterial expression system assessed as residual binding level at 1 uM by Kinomescan method relative to control
[5] = target: Cyclin-dependent kinase 16 (Homo sapiens) (UniProt Q00536); experiment: Binding affinity to wild-type human partial length PCTK1 (G160 to A474 residues) expressed in mammalian expression system assessed as residual binding level at 1 uM by Kinomescan method relative to control
[6] = target: MAP kinase-activated protein kinase 2 (Homo sapiens) (UniProt P49137); experiment: Binding affinity to wild-type human partial length MAPKAPK2 (V48 to D345 residues) expressed in bacterial expression system assessed as residual binding level at 1 uM by Kinomescan method relative to control
[7] = target: Phosphatidylinositol 4,5-bisphosphate 3-kinase catalytic subunit alpha isoform (Homo sapiens) (UniProt P42336); experiment: Binding affinity to wild-type human partial length PIK3CA (R108 to N1068 residues) expressed in mammalian expression system assessed as residual binding level at 1 uM by Kinomescan method relative to control
[8] = target: Receptor-interacting serine/threonine-protein kinase 2 (Homo sapiens) (UniProt O43353); experiment: Binding affinity to wild-type human partial length RIPK2 (M1 to K310 residues) expressed in bacterial expression system assessed as residual binding level at 1 uM by Kinomescan method relative to control
[9] = target: SRSF protein kinase 1 (Homo sapiens) (UniProt Q96SB4); experiment: Binding affinity to wild-type human full length SRPK1 (M1 to S655 residues) expressed in bacterial expression system assessed as residual binding level at 1 uM by Kinomescan method relative to control; how it was run: as §1
[10] = test system: Epidermal growth factor receptor (Homo sapiens), P00533 [G719C]; experiment: Binding affinity to human partial length EGFR G719C mutant (R669 to V1011 residues) expressed in bacterial expression system assessed as residual binding level at 1 uM by Kinomescan method relative to control
How it was run: (§2)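 Kinome-wide selectivity panel run by the KINOMEscan method, with the test compound at a single concentration of 1 μM. Wild-type and mutant kinases were profiled in the same screen.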

[11] = target: Cyclin-dependent kinase 2 homolog (Plasmodium falciparum (isolate 3D7)) (UniProt P61075); experiment: Binding affinity to wild-type Plasmodium falciparum full length PK5 (M1 to N288 residues) expressed in mammalian expression system assessed as residual binding level at 1 uM by Kinomescan method relative to control; how it was run: as §2
[12] = test system: Phosphatidylinositol 4,5-bisphosphate 3-kinase catalytic subunit alpha isoform (Homo sapiens), P42336 [E545K]; experiment: Binding affinity to human partial length PIK3CA E545K mutant (R108 to N1068 residues) expressed in mammalian expression system assessed as residual binding level at 1 uM by Kinomescan method relative to control
[13] = test system: Phosphatidylinositol 4,5-bisphosphate 3-kinase catalytic subunit alpha isoform (Homo sapiens), P42336 [H1047Y]; experiment: Binding affinity to human partial length PIK3CA H1047Y mutant (R108 to N1068 residues) expressed in mammalian expression system assessed as residual binding level at 1 uM by Kinomescan method relative to control
[14] = target: Serine/threonine-protein kinase TAO3 (Homo sapiens) (UniProt Q9H2K8); experiment: Binding affinity to wild-type human partial length TAOK3 (M1 to T316 residues) expressed in mammalian expression system assessed as residual binding level at 1 uM by Kinomescan method relative to control
[15] = target: Mitogen-activated protein kinase 12 (Homo sapiens) (UniProt P53778); experiment: Binding affinity to wild-type human full length p38-gamma (M1 to L367 residues) expressed in mammalian expression system assessed as residual binding level at 1 uM by Kinomescan method relative to control
[16] = Tmax in mouse at 10 mg/kg, po; format: ADME, organism-based; details: in vivo
[17] = target: Serine/threonine-protein kinase D1 (Homo sapiens) (UniProt Q15139); experiment: Binding affinity to wild-type human partial length PRKD1 (G551 to E870 residues) expressed in bacterial expression system assessed as residual binding level at 1 uM by Kinomescan method relative to control
[18] = target: Protein-tyrosine kinase 2-beta (Homo sapiens) (UniProt Q14289); experiment: Binding affinity to wild-type human full length PYK2 (M1 to E967 residues) expressed in bacterial expression system assessed as residual binding level at 1 uM by Kinomescan method relative to control; how it was run: as §1
[19] = target: Dual specificity testis-specific protein kinase 1 (Homo sapiens) (UniProt Q15569); experiment: Binding affinity to wild-type human full length TESK1 (R37 to S626 residues) expressed in bacterial expression system assessed as residual binding level at 1 uM by Kinomescan method relative to control
[20] = target: Macrophage colony-stimulating factor 1 receptor (Homo sapiens) (UniProt P07333); experiment: Binding affinity to wild-type human partial length CSF1R (I564 to S939 residues) expressed in bacterial expression system assessed as residual binding level at 1 uM by Kinomescan method relative to control
[21] = target: Tyrosine-protein kinase Fes/Fps (Homo sapiens) (UniProt P07332); experiment: Binding affinity to wild-type human partial length FES (I527 to R822 residues) expressed in bacterial expression system assessed as residual binding level at 1 uM by Kinomescan method relative to control
[22] = target: Atypical kinase COQ8A, mitochondrial (Homo sapiens) (UniProt Q8NI60); experiment: Binding affinity to wild-type human full length ADCK3 (M280 to Q647 residues) expressed in bacterial expression system assessed as residual binding level at 1 uM by Kinomescan method relative to control
[23] = target: Bone morphogenetic protein receptor type-1B (Homo sapiens) (UniProt O00238); experiment: Binding affinity to wild-type human partial length BMPR1B (D178 to L502 residues) expressed in mammalian expression system assessed as residual binding level at 1 uM by Kinomescan method relative to control
[24] = target: Serine/threonine-protein kinase Nek1 (Homo sapiens) (UniProt Q96PY6); experiment: Binding affinity to wild-type human partial length NEK1 (M1 to K278 residues) expressed in bacterial expression system assessed as residual binding level at 1 uM by Kinomescan method relative to control
[25] = target: Ephrin type-A receptor 3 (Homo sapiens) (UniProt P29320); experiment: Binding affinity to wild-type human partial length EPHA3 (D604 to K889 residues) expressed in bacterial expression system assessed as residual binding level at 1 uM by Kinomescan method relative to control
Ephrin type-A receptor 3 (Homo sapiens), sequence (P29320 whole entry, the tested form may be a part): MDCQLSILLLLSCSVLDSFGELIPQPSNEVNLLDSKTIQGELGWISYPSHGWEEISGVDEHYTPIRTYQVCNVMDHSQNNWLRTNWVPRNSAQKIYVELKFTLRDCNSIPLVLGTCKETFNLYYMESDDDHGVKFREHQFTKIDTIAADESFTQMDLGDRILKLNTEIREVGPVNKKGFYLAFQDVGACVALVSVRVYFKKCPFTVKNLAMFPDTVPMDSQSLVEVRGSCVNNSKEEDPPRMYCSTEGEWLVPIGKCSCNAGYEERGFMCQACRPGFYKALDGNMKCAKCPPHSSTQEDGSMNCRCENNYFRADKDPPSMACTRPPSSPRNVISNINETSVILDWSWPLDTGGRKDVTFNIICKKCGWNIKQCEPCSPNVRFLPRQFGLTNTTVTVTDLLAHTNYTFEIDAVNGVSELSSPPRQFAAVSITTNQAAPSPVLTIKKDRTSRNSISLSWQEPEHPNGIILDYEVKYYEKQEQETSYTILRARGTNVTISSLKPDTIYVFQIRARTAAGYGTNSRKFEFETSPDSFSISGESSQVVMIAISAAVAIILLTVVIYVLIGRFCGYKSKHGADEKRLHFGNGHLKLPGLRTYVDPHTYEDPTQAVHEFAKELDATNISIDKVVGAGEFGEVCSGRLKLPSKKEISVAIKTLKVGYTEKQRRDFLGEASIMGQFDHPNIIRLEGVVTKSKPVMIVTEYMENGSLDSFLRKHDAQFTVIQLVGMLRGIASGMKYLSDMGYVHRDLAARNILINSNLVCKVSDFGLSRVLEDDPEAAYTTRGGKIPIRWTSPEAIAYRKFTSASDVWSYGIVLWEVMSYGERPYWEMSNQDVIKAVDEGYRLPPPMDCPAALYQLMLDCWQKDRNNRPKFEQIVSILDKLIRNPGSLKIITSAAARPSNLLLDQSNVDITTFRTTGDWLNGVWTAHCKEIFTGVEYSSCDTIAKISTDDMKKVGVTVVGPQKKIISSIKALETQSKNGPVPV

Tyrosine-protein kinase Fes/Fps (Homo sapiens), sequence (P07332 whole entry, the tested form may be a part): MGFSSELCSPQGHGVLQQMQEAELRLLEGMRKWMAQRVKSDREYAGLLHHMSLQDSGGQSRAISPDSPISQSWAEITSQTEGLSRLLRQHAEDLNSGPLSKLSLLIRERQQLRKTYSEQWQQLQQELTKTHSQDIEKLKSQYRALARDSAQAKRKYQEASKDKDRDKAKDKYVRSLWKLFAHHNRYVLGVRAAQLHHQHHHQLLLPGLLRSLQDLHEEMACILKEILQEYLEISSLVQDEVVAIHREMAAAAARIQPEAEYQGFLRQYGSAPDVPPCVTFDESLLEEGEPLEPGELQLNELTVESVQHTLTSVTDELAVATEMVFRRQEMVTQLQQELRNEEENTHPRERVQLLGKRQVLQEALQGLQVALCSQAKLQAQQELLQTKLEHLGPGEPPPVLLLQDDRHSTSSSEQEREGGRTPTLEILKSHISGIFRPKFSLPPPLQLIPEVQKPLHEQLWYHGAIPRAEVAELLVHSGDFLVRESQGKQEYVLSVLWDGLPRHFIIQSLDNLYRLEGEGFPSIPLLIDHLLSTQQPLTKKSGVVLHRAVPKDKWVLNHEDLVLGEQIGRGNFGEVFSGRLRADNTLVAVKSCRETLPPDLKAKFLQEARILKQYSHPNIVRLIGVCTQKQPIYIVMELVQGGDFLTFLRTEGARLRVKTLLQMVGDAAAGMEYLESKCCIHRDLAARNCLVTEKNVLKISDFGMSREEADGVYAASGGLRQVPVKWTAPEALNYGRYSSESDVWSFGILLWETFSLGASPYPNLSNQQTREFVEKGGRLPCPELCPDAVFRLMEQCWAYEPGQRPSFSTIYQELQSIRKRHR
Tyrosine-protein kinase TXK (Homo sapiens), sequence (P42681 whole entry, the tested form may be a part): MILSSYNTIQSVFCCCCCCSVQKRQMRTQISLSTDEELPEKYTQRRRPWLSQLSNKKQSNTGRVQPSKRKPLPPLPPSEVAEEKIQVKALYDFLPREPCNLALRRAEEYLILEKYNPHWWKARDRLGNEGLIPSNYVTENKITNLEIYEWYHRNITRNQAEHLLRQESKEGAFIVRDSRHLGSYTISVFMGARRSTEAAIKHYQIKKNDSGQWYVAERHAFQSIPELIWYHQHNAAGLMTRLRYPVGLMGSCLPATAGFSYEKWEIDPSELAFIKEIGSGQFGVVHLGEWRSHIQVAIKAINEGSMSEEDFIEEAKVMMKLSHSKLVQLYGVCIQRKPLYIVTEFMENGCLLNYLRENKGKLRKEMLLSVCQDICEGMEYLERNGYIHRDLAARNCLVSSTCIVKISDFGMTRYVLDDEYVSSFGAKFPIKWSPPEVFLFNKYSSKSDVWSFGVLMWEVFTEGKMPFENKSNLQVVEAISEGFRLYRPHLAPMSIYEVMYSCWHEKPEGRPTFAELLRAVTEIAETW
Macrophage colony-stimulating factor 1 receptor (Homo sapiens), sequence (P07333 whole entry, the tested form may be a part): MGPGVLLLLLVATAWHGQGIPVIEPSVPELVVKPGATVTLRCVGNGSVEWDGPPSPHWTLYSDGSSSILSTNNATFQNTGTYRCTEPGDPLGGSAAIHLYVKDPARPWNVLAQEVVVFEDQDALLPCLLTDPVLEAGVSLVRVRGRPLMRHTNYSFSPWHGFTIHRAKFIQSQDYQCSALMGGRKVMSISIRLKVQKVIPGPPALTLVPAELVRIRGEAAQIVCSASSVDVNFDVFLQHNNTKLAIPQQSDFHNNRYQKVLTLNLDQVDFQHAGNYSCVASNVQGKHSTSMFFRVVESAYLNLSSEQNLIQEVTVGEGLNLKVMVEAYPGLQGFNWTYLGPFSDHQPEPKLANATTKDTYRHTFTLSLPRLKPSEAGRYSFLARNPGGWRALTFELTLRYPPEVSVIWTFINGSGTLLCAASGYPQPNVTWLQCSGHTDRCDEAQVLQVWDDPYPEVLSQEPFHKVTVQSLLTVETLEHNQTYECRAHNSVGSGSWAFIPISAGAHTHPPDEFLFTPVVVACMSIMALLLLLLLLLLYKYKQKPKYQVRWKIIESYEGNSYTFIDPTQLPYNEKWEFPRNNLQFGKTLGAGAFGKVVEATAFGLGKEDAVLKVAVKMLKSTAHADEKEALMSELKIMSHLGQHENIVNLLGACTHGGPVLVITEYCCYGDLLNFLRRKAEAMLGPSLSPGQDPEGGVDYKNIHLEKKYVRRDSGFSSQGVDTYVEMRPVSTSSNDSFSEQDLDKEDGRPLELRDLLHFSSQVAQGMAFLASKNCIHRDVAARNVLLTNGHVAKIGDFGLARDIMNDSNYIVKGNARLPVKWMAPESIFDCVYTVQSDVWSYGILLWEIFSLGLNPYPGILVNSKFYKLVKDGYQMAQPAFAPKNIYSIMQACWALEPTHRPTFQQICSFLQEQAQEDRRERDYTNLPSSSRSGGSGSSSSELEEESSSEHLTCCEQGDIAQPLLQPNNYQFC
Phosphatidylinositol 4,5-bisphosphate 3-kinase catalytic subunit alpha isoform (Homo sapiens), P42336 [E545K], sequence (P42336 whole entry E545K, the tested form may be a part, canonical isoform): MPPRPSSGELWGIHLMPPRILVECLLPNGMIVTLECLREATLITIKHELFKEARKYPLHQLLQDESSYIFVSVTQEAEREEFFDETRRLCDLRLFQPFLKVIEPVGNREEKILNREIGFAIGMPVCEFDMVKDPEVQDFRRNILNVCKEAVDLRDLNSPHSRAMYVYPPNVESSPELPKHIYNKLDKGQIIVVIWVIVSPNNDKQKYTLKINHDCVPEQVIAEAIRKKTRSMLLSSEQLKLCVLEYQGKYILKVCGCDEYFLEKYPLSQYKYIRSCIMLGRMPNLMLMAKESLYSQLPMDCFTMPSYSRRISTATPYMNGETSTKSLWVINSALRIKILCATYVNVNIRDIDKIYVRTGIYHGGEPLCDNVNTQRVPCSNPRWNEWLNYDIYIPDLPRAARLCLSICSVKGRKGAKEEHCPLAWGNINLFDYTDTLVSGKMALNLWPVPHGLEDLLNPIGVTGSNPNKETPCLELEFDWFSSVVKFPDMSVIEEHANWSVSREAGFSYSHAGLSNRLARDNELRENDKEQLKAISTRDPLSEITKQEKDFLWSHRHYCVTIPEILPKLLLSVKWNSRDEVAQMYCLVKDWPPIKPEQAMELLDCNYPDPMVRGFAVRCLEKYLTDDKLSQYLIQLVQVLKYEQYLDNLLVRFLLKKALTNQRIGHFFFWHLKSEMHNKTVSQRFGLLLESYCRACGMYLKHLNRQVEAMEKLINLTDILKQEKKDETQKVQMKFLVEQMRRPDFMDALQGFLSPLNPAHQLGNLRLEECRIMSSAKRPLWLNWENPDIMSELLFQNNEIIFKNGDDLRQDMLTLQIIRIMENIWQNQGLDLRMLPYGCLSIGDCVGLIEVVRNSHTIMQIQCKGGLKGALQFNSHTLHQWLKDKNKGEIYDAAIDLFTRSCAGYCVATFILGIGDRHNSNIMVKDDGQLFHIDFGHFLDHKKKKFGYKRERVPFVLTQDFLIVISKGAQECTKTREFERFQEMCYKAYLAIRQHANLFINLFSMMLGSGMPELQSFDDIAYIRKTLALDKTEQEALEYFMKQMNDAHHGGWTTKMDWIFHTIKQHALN
Bone morphogenetic protein receptor type-1B (Homo sapiens), sequence (O00238 whole entry, the tested form may be a part): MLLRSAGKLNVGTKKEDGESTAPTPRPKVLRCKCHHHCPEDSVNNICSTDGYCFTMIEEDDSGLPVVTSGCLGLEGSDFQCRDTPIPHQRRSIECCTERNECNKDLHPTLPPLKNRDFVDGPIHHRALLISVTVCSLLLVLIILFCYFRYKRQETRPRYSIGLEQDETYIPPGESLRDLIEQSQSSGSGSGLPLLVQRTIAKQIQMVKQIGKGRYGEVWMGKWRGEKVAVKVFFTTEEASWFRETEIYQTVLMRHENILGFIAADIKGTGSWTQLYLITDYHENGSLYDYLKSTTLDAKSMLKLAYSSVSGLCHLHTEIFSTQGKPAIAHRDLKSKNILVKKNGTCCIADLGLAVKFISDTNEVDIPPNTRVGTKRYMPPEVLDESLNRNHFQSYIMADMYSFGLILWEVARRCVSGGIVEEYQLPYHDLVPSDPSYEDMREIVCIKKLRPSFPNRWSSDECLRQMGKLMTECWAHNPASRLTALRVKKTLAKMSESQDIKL

## C=CC(=O)Nc1cc(Nc2ncc(Cl)c(Nc3ccccc3S(=O)(=O)C(C)C)n2)c(OC)cc1N(C)CCN(C)C
[1]
  Activity: 0.65%
[2]
  Cmax: 882 ng/mL
[3]
  Activity: 1.3%
[4]
  Activity: 77%
[5]
  Activity: 91%
[6]
  Activity: 100%
[7]
  Activity: 85%
[8]
  Activity: 81%
[9]
  Activity: 28%
[10]
  Activity: 0.95%
[11]
  Activity: 91%
[12]
  Activity: 54%
[13]
  Activity: 100%
[14]
  Activity: 0.15%
[15]
  Activity: 56%
[16]
  Tmax: 1.17 h
[17]
  Activity: 1.2%
[18]
  Activity: 0.5%
[19]
  Activity: 91%
[20]
  Activity: 26%
[21]
  Activity: 1.4%
[22]
  Activity: 100%
[23]
  Activity: 0%
[24]
  Activity: 68%
[25]
  Activity: 77%
